Reference: PMC11785078 (bioRxiv, 2025)

How the values were obtained:
cell culture = conditions: ref [14] Iwasaki et al., 2014; cited from earlier work
[1] = target: T1, Sigma 2 receptor (Transmembrane Protein 97 (TMEM97)) (Rattus norvegicus, UniProt Q5U3Y7); assay: PDSP radioligand competition-binding assay, sigma 2; conditions: 10 μM (primary criterion)
T1 sequence (Q5U3Y7 1-176): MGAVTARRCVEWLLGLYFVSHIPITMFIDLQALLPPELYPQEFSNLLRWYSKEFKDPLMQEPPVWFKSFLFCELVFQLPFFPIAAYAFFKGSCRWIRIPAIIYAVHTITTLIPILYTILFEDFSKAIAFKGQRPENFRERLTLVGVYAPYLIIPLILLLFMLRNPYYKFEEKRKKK

mice = assay: Open field locomotor behavior; assay type: in vivo, male C57Bl/6J mice; conditions: ICV 20 μg, 10-minute open field, vs vehicle, unpaired t-test P>0.05
Procedure, shortened: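 Male C57Bl/6J mice, 8–10 weeks old, fitted under isoflurane with a right lateral ventricle ICV cannula and allowed one week of recovery. After 1 h habituation in a dim room with 60 dB white noise, mice received 20 µg test compound in 0.5 µL 50% DMSO/50% aCSF over 2 min, or vehicle alone. Open field test began 5 min later; total distance travelled was scored blind. Cannula placement was checked at necropsy.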

[2] = system: MDA-MB-231 triple-negative breast cancer (TNBC) cells; assay: MTT cytotoxicity assay, MDA-MB-231; assay type: cell-based, human; conditions: 72 h, 5% FBS
Procedure, shortened: (§1)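 Cells plated at 5×10^3/well and attached overnight. Growth media were DMEM:F-12 (1:1) with 10% FBS for MDA-MB-231 and RPMI 1640 with 10% FBS for MCF-7. Test compound or DMSO vehicle applied for 72 h with 5% FBS. MTT added at 0.5 mg/mL final for 3 h at 37°C, 5% CO2, and formazan dissolved in DMSO. A570 read in three wells per condition and normalized to DMSO + 5% FBS. Mean ± SE of three experiments; one-way ANOVA with Bonferroni.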

[3] = system: MCF-7 estrogen receptor positive breast cancer cells; assay: MTT cytotoxicity assay, MCF-7; assay type: cell-based, human; conditions: 72 h, 5% FBS
Procedure, shortened: as §1

[4] = printed "15 M", mean of three experiments

Row | Substance | antitumor cytotoxicity (cell culture) | Primary: Percent Inhibition of Binding [1] [%] | effect on locomotor behavior (mice) | effect on viability / toxicity in TNBC cells (words) [2] | effect on viability / toxicity in TNBC cells (words) ([2]; listed as veraguamide C) | cytotoxicity, TNBC cells (MDA-MB-231) [2, 4] [%] | effect on viability / toxicity in MCF-7 (ER positive) cells ([3]; listed as veraguamide C) | cytotoxicity, MCF7 cells [3, 4] [%]
1 | maedamide | only linear depsipeptide that exhibits antitumor cytotoxicity in cell culture | – | – | – | – | – | – | –
2 | veraguamide C | – | 65 | no effect of veraguamide C on total distance traveled compared to vehicle | selectively reduce viability | similar, albeit minor, levels of toxicity | 53 | mild toxicity | 65
